Experimental data: ChEMBL document CHEMBL1148348, “New manzamine alkaloids from an Indo-Pacific sponge. Pharmacokinetics, oral availability, and the significant activity of several manzamines against HIV-I, AIDS opportunistic infections, and inflammatory diseases” (J Med Chem, 2004); call rule not given here
In brackets after ≈: the same amount, converted by molar mass.

Experiments:
Staphylococcus aureus [1] = test: Inhibitory concentration against Staphylococcus aureus; Not active; format: functional, organism-based
Cryptococcus neoformans [2] = test: Inhibitory concentration against Cryptococcus neoformans; Not active; format: functional, organism-based
Staphylococcus aureus [3] = test: Inhibitory concentration against methicillin-resistant Staphylococcus aureus; Not active; format: functional, organism-based
[4] = system: Mycobacterium intracellulare; test: Inhibitory concentration against Mycobacterium intracellular; Not active; format: functional, organism-based
[5] = system: Human immunodeficiency virus 1; test: Effective concentration against HIV-1; format: functional, organism-based
[6] = system: Mycobacterium intracellulare; test: Minimal inhibitory concentration against Mycobacterium intracellular; Range is 0.5-6.25 ug/mL; format: functional
[7] = Oral bioavailability in rat; format: ADME, organism-based; details: in vivo
[8] = Half-life at 10 mg/kg in rat upon intravenous administration; format: ADME, organism-based; parameters: dose 10 mg/kg, route intravenous; details: in vivo
Outline: (§1)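 Male Sprague-Dawley rats (280-320 g), jugular/carotid cannulated the day before, fasted until 12 h post-dose. Given 10 mg/kg iv as a 5 min jugular infusion, approx. 3 mg/mL in 10% v/v ethanol/50 mM tartrate buffer pH 3.0. Carotid blood sampled over 96 h; plasma by validated HPLC/MS (LOQ 10 ng/mL). Parameters estimated from mean plasma concentrations, n = 3.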

[9] = Tmax in rats; format: ADME, organism-based; details: rat, in vivo
[10] = Apparent volume of distribution at 10 mg/kg in rat upon intravenous administration; format: ADME, organism-based; parameters: dose 10 mg/kg, route intravenous; details: in vivo; outline: as §1
[11] = Plasma clearance at 10 mg/kg in rat upon intravenous administration; format: ADME, organism-based; parameters: dose 10 mg/kg, route intravenous; outline: as §1
Cryptococcus neoformans [12] = test: Inhibitory concentration against Cryptococcus neoformans; format: functional, organism-based
[13] = Partition coefficient (logP); format: physicochemical; details: octanol/water
Staphylococcus aureus [14] = test: Inhibitory concentration against methicillin-resistant Staphylococcus aureus; format: functional, organism-based
[15] = system: Mycobacterium intracellulare; test: Inhibitory concentration against Mycobacterium intracellular; format: functional, organism-based
[16] = Cmax in rats; format: ADME, organism-based; details: rat, in vivo
Staphylococcus aureus [17] = test: Minimal inhibitory concentration against methicillin-resistant Staphylococcus aureus; Range is 0.5-6.25 ug/mL; format: functional
Staphylococcus aureus [18] = test: Minimal inhibitory concentration against Staphylococcus aureus; Range is 0.5-6.25 ug/mL; format: functional
Staphylococcus aureus [19] = test: Inhibitory concentration against Staphylococcus aureus; format: functional, organism-based
Rattus norvegicus [20] = species on record: Rattus norvegicus; test: Inhibitory activity against superoxide anion generation in rat neonatal brain microglia cells; format: functional, cell-based
Outline: (§2)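 Rat neonatal brain microglia stimulated with phorbol ester. Release of superoxide anion or thromboxane B2 is measured, and inhibition is expressed as IC50.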

[21] = Inhibitory activity against thromboxane B2; parameters: species or system Rattus norvegicus; outline: as §2
Rattus norvegicus [22] = species on record: Rattus norvegicus; test: Concentration for 50% increase in lactate dehydrogenase release in rat neonatal brain microglia cells; format: functional
Outline: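 Lactate dehydrogenase released from rat neonatal brain microglia serves as the marker of cell toxicity. The value is expressed as LDH50.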

SMILES | IC50 (Staphylococcus aureus [1]) | IC50 (Cryptococcus neoformans [2]) | IC50 (Staphylococcus aureus [3]) | IC50 [4] | EC50 [5] | other results
Oc1cccc2c3cc[nH]c(C4=C[C@]56CC/C=C\CCCCN7CC[C@@H]4[C@]4(C[C@@H]8/C=C\CCC[C@@H](O5)N8[C@H]46)C7)c-3nc12 [12,28-OXA-8-HYDROXY-MANZAMINE A] | Not Active | Not Active | Not Active | Not Active | – | –
C1=C(c2[nH]ccc3c4ccccc4nc2-3)[C@@H]2CCN3CCCC/C=C\CC[C@]14O[C@@H]1CCC/C=C\[C@H]5C[C@@]2(C3)[C@H]4N51 [12,28-OXAMANZAMINE A] | Not Active | Not Active | Not Active | Not Active | 22.2 µM | –
Cc1cn([C@H]2C[C@H](N=[N+]=[N-])[C@@H](CO)O2)c(=O)[nH]c1=O [ZIDOVUDINE] | – | – | – | – | 0.004 µM | –
O[C@]12C=C(c3[nH]ccc4c5ccccc5nc3-4)[C@@H]3CCN(CCCC/C=C\CC1)C[C@@]31C[C@@H]3/C=C\CCCCN3[C@H]12 [MANZAMINE] | – | – | – | – | 4.2 µM | MIC [6]: < 6.25 µg/mL; bioavailability [7]: 20.6%; half-life [8]: 53.7 h; Tmax [9]: 10 h; Vd [10]: 23.7 L/kg; clearance [11]: 5.1 mL/min/kg; IC50 (Cryptococcus neoformans [12]): 3 µg/mL (≈ 5.47 µM); logP [13]: 8.34; IC50 (Staphylococcus aureus [14]): 0.7 µg/mL (≈ 1.28 µM); IC50 [15]: 0.35 µg/mL (≈ 0.638 µM); Cmax [16]: 1070 ng/mL; MIC (Staphylococcus aureus [17]): < 6.25 µg/mL; MIC (Staphylococcus aureus [18]): < 6.25 µg/mL; IC50 (Staphylococcus aureus [19]): 0.5 µg/mL (≈ 0.911 µM)
OC1=C[C@@]2(O)CC/C=C\CCCCN3CC[C@@H]1[C@]1(C[C@@H]4/C=C\CCCCN4[C@H]12)C3 [IRCINOL A] | Not Active | Not Active | – | – | – | –
O=C1CCCN2[C@@H](CC1)C[C@]13CN4CCCC/C=C\CC[C@](O)(C=C(c5nccc6c5[nH]c5ccccc56)C1CC4)[C@H]23 (stereo partly specified) [MANZAMINE E] | Not Active | Not Active | Not Active | – | – | –
Oc1cccc2c1[nH]c1c(C3=C[C@@]4(O)CC/C=C\CCCCN5CC[C@@H]3[C@]3(CC6/C=C\CCCCN6[C@H]34)C5)nccc12 (stereo partly specified) | – | – | – | – | – | MIC [6]: < 6.25 µg/mL; IC50 (Rattus norvegicus [20]): > 30 µM; IC50 [21]: > 30 µM; LDH50 (Rattus norvegicus [22]): >30 µM; MIC (Staphylococcus aureus [18]): < 6.25 µg/mL
O=CC1=C[C@@]2(O)CC/C=C\CCCCN3CC[C@@H]1[C@]1(C[C@@H]4/C=C\CCCCN4[C@H]12)C3 [IRCINAL] | Not Active | Not Active | Not Active | Not Active | – | –
O=C1CCCN2[C@@H](CC1)C[C@]13CN4CCCC/C=C\CC[C@](O)(C=C(c5nccc6c5[nH]c5c(O)cccc56)C1CC4)[C@H]23 (stereo partly specified) [MANZAMINE F] | Not Active | – | Not Active | – | – | –
